According to ChEMBL document CHEMBL1123124, “New antihistaminic N-heterocyclic 4-piperidinamines. 2. Synthesis and antihistaminic activity of 1-[(4-fluorophenyl)methyl]-N-(4-piperidinyl)-1H-benzimidazol-2-a mines” (1985):

What was measured:
[1] = tested on: Cavia porcellus; assay: In vivo histamine induced lethality after 24 hours of iv administration in guinea pig; type: functional
[2] = tested on: Cavia porcellus; assay: In vivo histamine induced lethality after 3 hours of iv administration in guinea pig; type: functional
[3] = tested on: Cavia porcellus; assay: In vivo histamine induced lethality after 8 hours of iv administration in guinea pig; type: functional
[4] = tested on: Rattus norvegicus; assay: In vivo antihistaminic activity using compound 48/80 induced lethality test in rat after 2 hr( oral administration); type: functional
Summary of the method: (§1)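 Protection was survival for 4 h after challenge. ED50 with confidence limits was calculated by Finney from five rats per dose and at least three doses of a geometric series (0.0025–40 mg/kg). Estimated ED50 used at least two rats per dose.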

[5] = tested on: Rattus norvegicus; assay: Inhibition of histamine skin reaction in rat after 2 hr of oral administration.; type: functional
Summary of the method: (§2)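 Test compound or solvent given orally to rats 2 h before four intradermal injections into clipped back: two of 50 μL histamine dihydrochloride (1 mg/mL in saline), two of 50 μL serotonin (2 μg/mL in saline). Then iv 0.5 mL of 0.5% trypan blue. Bluing of skin reactions scored 30 min later.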

[6] = tested on: Rattus norvegicus; assay: Inhibition of mydriatic activity in rat after 2 hr of oral administration.; type: functional
[7] = tested on: Rattus norvegicus; assay: Inhibition of serotonin skin reaction in rat after 2 hr of oral administration.; type: functional; summary of the method: as §2
[8] = tested on: Rattus norvegicus; assay: In vivo antihistaminic activity using compound 48/80 induced lethality test after 1 hr of subcutaneous administration in rat; type: functional; details: sc; summary of the method: as §1
[9] = tested on: Rattus norvegicus; assay: In vivo antihistaminic activity using compound 48/80 induced lethality test in rat after 2 hr of oral administration; type: functional; summary of the method: as §1
[10] = tested on: Rattus norvegicus; assay: Inhibition of histamine skin reaction in rat after 2 hr of subcutaneous administration.; type: functional; details: sc
[11] = tested on: Rattus norvegicus; assay: Inhibition of mydriatic activity in rat after 2 hr of intraperitoneal administration; type: functional; details: ip
[12] = tested on: Rattus norvegicus; assay: Inhibition of serotonin skin reaction in rat after 2 hr of subcutaneous administration.; type: functional; details: sc
[13] = tested on: Rattus norvegicus; assay: Inhibition of mydriatic activity in rat after 2 hr of oral administration; type: functional
[14] = tested on: Rattus norvegicus; assay: In vivo antihistaminic activity using compound 48/80 induced lethality test in rat 2 hr after oral administration; type: functional; summary of the method: as §1
[15] = tested on: Cavia porcellus; assay: In vivo histamine induced lethality after 48 hours of iv administration in guinea pig; type: functional
Summary of the method: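 Male albino guinea pigs (280–360 g) were dosed orally 3, 24, 48 or 96 h before an iv challenge with histamine dihydrochloride (1.25 mg/kg). Protection was survival at 1 h. Doses rose in 2-fold steps from 0.0025 mg/kg, with at least three doses and 4–6 animals per dose and time point. PD50 with confidence limits was computed by Finney.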

[16] = tested on: Cavia porcellus; assay: In vivo histamine induced lethality after 96 hours of iv administration in guinea pig; type: functional
[17] = tested on: Rattus norvegicus; assay: Inhibition of histamine skin reaction in rat after 2 hr of oral administration; type: functional; summary of the method: as §2
[18] = tested on: Rattus norvegicus; assay: Inhibition of serotonin skin reaction in rat after 2 hr of oral administration; type: functional; summary of the method: as §2
[19] = tested on: Rattus norvegicus; assay: In vivo antihistaminic activity using compound 48/80 induced lethality test in rat after 2 hr of oral administration.; type: functional; summary of the method: as §1
[20] = tested on: Rattus norvegicus; assay: Inhibition of mydriatic activity in rat after 2 hr of intraperitoneal administration.; type: functional; details: ip
[21] = tested on: Rattus norvegicus; assay: In vivo antihistaminic activity using compound 48/80 induced lethality test in rat after 2 hr of subcutaneous administration; type: functional; details: sc; summary of the method: as §1
[22] = tested on: Rattus norvegicus; assay: In vivo antihistaminic activity using compound 48/80 induced lethality test in rat after 2 hr of oral administration; C represents estimated ED50 values used whenever possible for comparison of relative potencies; type: functional, organism-based
Summary of the method: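 Protection = survival 4 h after challenge. ED50 (dose giving 50% survival) calculated with confidence limits by Finney, five animals per dose, at least three doses from geometric series 0.0025–40.0 mg/kg. Estimated ED50 values based on at least two animals per dose.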

Structure (SMILES): CN1CCC(=C2c3ccccc3C=Cc3ccccc32)CC1 [CYPROHEPTADINE]
- ED50 [1]: > 2.5 mg/kg
- ED50 [2]: 0.08 mg/kg
- ED50 [3]: 0.88 mg/kg
- ED50 [4]: 1.13 mg/kg
- ED50 [5]: 0.89 mg/kg
- ED50 [6]: 9.36 mg/kg
- ED50 [7]: 2.35 mg/kg

Structure (SMILES): CN1CCC(Nc2nc3ccccc3n2Cc2ccc(F)cc2)CC1
- ED50 [8]: 0.16 mg/kg
- ED50 [9]: 2.5 mg/kg
- ED50 [10]: 0.04 mg/kg
- ED50 [11]: > 40 mg/kg
- ED50 [12]: ≥ 0.63 mg/kg

Structure (SMILES): COc1ccc(CN(CCN(C)C)c2ccccn2)cc1 [PYRILAMINE]
- ED50 [5]: > 40 mg/kg
- ED50 [13]: 56.5 mg/kg
- ED50 [7]: > 40 mg/kg
- ED50 [14]: 56.6 mg/kg

Structure (SMILES): COc1ccc(CCN2CCC(Nc3nc4ccccc4n3Cc3ccc(F)cc3)CC2)cc1 [ASTEMIZOLE]
- ED50 [1]: 0.07 mg/kg
- ED50 [2]: 0.33 mg/kg
- ED50 [15]: 0.04 mg/kg
- ED50 [3]: 0.17 mg/kg
- ED50 [16]: 0.19 mg/kg
- ED50 [8]: 0.11 mg/kg
- ED50 [9]: 0.11 mg/kg
- ED50 [17]: 0.13 mg/kg
- ED50 [10]: 0.15 mg/kg
- ED50 [11]: > 40 mg/kg
- ED50 [6]: > 160 mg/kg
- ED50 [18]: 14.2 mg/kg
- ED50 [12]: > 2.5 mg/kg

Structure (SMILES): Fc1ccc(Cn2c(NC3CCN(CCc4ccccc4)CC3)nc3cc(F)ccc32)cc1
- ED50 [8]: 1.25 mg/kg
- ED50 [19]: > 2.5 mg/kg

Structure (SMILES): Br.OCCN1CCC(Nc2nc3ccccc3n2Cc2ccc(F)cc2)CC1
- ED50 [1]: 0.09 mg/kg
- ED50 [2]: 0.04 mg/kg
- ED50 [15]: 0.3 mg/kg
- ED50 [3]: 0.07 mg/kg
- ED50 [16]: 2.15 mg/kg
- ED50 [8]: 0.04 mg/kg
- ED50 [9]: 0.63 mg/kg
- ED50 [10]: 0.08 mg/kg
- ED50 [20]: > 40 mg/kg
- ED50 [12]: > 0.63 mg/kg

Structure (SMILES): COC(=O)Oc1ccc(CCN2CCC(Nc3nc4ccccc4n3Cc3ccc(F)cc3)CC2)cc1
- ED50 [8]: 0.16 mg/kg
- ED50 [9]: 0.16 mg/kg

Structure (SMILES): Fc1ccc(Cn2c(NC3CCN(C4CCCCC4)CC3)nc3ccccc32)cc1
- ED50 [8]: 0.31 mg/kg
- ED50 [9]: > 2.5 mg/kg

Structure (SMILES): Fc1ccc(Cn2c(NC3CCN(CCc4ccncc4)CC3)nc3ccccc32)cc1
- ED50 [8]: 0.31 mg/kg
- ED50 [9]: 1.25 mg/kg

Structure (SMILES): CN1CCC(=C2c3ccccc3CCc3cccnc32)CC1 [AZATADINE]
- ED50 [2]: 0.014 mg/kg
- ED50 [15]: > 2.5 mg/kg
- ED50 [3]: 0.06 mg/kg
- ED50 [21]: 0.049 mg/kg
- ED50 [9]: 0.48 mg/kg
- ED50 [17]: 0.77 mg/kg
- ED50 [6]: 5.39 mg/kg
- ED50 [18]: 18.8 mg/kg

Structure (SMILES): O=C(Cc1ccccc1)Oc1ccc(CCN2CCC(Nc3nc4ccccc4n3Cc3ccc(F)cc3)CC2)cc1
- ED50 [8]: 0.31 mg/kg
- ED50 [9]: 0.08 mg/kg

Structure (SMILES): O=[N+]([O-])c1ccc(CCN2CCC(Nc3nc4ccccc4n3Cc3ccc(F)cc3)CC2)cc1
- ED50 [8]: > 2.5 mg/kg
- ED50 [22]: Estimated ED50 values used whenever possible

Structure (SMILES): Oc1ccc(CCN2CCC(Nc3nc4ccccc4n3Cc3ccc(F)cc3)CC2)cc1 [DESMETHEYLASTEMIZOLE]
- ED50 [1]: 0.06 mg/kg
- ED50 [2]: 0.19 mg/kg
- ED50 [15]: 0.12 mg/kg
- ED50 [3]: 0.08 mg/kg
- ED50 [16]: 0.27 mg/kg
- ED50 [8]: 0.16 mg/kg
- ED50 [9]: 0.1 mg/kg
- ED50 [10]: 0.08 mg/kg
- ED50 [20]: > 40 mg/kg
- ED50 [12]: ≥ 0.63 mg/kg

Structure (SMILES): CS(=O)(=O)c1ccc(CCN2CCC(Nc3nc4ccccc4n3Cc3ccc(F)cc3)CC2)cc1
- ED50 [8]: 1.25 mg/kg
- ED50 [9]: > 2.5 mg/kg

Structure (SMILES): Cl.Fc1ccc(Cn2c(NC3CCN(CCN4CCOCC4)CC3)nc3ccccc32)cc1
- ED50 [8]: 0.31 mg/kg
- ED50 [9]: 2.5 mg/kg

Structure (SMILES): Fc1ccc(Cn2c(NC3CCN(CCc4ccccc4)CC3)nc3ccc(F)cc32)cc1
- ED50 [8]: 1.25 mg/kg
- ED50 [19]: 0.63 mg/kg

Structure (SMILES): CNC(=O)Oc1ccc(CCN2CCC(Nc3nc4ccccc4n3Cc3ccc(F)cc3)CC2)cc1
- ED50 [8]: 1.25 mg/kg
- ED50 [9]: 2.5 mg/kg

Structure (SMILES): COc1ccc(CCN2CCC(Nc3nc4ccccc4n3Cc3ccc(F)cc3)CC2)c(OC)c1.Cl
- ED50 [8]: 0.31 mg/kg
- ED50 [9]: 0.31 mg/kg

Structure (SMILES): CCn1nnn(CCN2CCC(Nc3nc4ccccc4n3Cc3ccc(F)cc3)CC2)c1=O
- ED50 [8]: 0.16 mg/kg
- ED50 [9]: > 2.5 mg/kg

Structure (SMILES): CC(CN1CCC(Nc2nc3ccccc3n2Cc2ccc(F)cc2)CC1)c1ccccc1 (centres undefined)
- ED50 [8]: 0.63 mg/kg
- ED50 [9]: 2.5 mg/kg

Structure (SMILES): Cl.Fc1ccc(CCN2CCC(Nc3nc4ccccc4n3Cc3ccc(F)cc3)CC2)cc1
- ED50 [8]: 0.31 mg/kg
- ED50 [9]: > 2.5 mg/kg

Structure (SMILES): Cl.Oc1cccc(CCN2CCC(Nc3nc4ccccc4n3Cc3ccc(F)cc3)CC2)c1
- ED50 [8]: 0.16 mg/kg
- ED50 [9]: 0.31 mg/kg

Structure (SMILES): N#CCN1CCC(Nc2nc3ccccc3n2Cc2ccc(F)cc2)CC1
- ED50 [8]: 0.16 mg/kg
- ED50 [9]: 2.5 mg/kg

Structure (SMILES): Fc1ccc(Cn2c(NC3CCN(CCc4ccccn4)CC3)nc3ccccc32)cc1
- ED50 [8]: 0.16 mg/kg
- ED50 [9]: 0.63 mg/kg

Structure (SMILES): O=c1[nH]c2ccccc2n1CCCN1CCN(C(c2ccccc2)c2ccccc2)CC1 [OXATOMIDE]
- ED50 [1]: > 5 mg/kg
- ED50 [2]: 0.2 mg/kg
- ED50 [3]: 1.25 mg/kg
- ED50 [5]: 9.36 mg/kg
- ED50 [6]: > 160 mg/kg
- ED50 [7]: 32.6 mg/kg

Structure (SMILES): Cl.NCCN1CCC(Nc2nc3ccccc3n2Cc2ccc(F)cc2)CC1
- ED50 [8]: 1.25 mg/kg
- ED50 [9]: > 2.5 mg/kg

Structure (SMILES): Oc1nc2ccccc2n1CCCN1CCC(Nc2nc3ccccc3n2Cc2ccc(F)cc2)CC1
- ED50 [8]: 0.31 mg/kg
- ED50 [9]: 1.25 mg/kg

Structure (SMILES): Cl.Cn1nnn(CCN2CCC(Nc3nc4ccccc4n3Cc3ccc(F)cc3)CC2)c1=O
- ED50 [8]: 0.31 mg/kg
- ED50 [9]: > 2.5 mg/kg

Structure (SMILES): Br.Br.Fc1ccc(Cn2c(NC3CCNCC3)nc3ccccc32)cc1
- ED50 [8]: 0.056 mg/kg
- ED50 [9]: 1.02 mg/kg

Structure (SMILES): Fc1ccc(Cn2c(NC3CCN(CCCCOc4ccccc4)CC3)nc3ccccc32)cc1
- ED50 [8]: 0.63 mg/kg
- ED50 [9]: 0.63 mg/kg

Structure (SMILES): Fc1ccc(Cn2c(NC3CCN(CCNCc4ccccc4)CC3)nc3ccccc32)cc1
- ED50 [8]: 1.25 mg/kg
- ED50 [9]: > 2.5 mg/kg
